# Hsp70 act: transcriptional activators of Hsp70; HeLa Hsp70 promoter luciferase reporter, luminescence; scaled: vehicle 0, proteasome-inhibitor control 100%; actives 0.04% (n = 200,000); activation, % at 10 µM; AID 1203;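 active = activation above the mean across all tested compounds plus 3 SD, cutoff set per campaign, cut at about 5.5% in these data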;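 also: 100% = MG132 at 30 µM as the positive control and 0% = DMSO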
# HSF1 activator: increases HSF-1 driven luciferase reporter signal; NIH3T3-HGL HSF-1 luciferase reporter, MG132, 8 h; 100% = twice DMSO control signal; activation, % at 9 µM; actives 1.7% (n = 300,000);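 active = mean replicate activation of at least 50% with a set share of replicates each reaching 50%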;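 also: 0% = median of the neutral control wells and 100% = twice that signal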
# L major viab: reduces viability of Leishmania major promastigotes; actives 9% (n = 200,000); AID 1063; inhibition, % at 10 µM; resazurin fluorescence viability; in the data active = inhibition above about 50%;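 also: promastigotes grown with compound for 44 hours at 28 °C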
# HSF1 inh: HSF1 inhibition | NIH3T3-HGL HSE-luciferase, MG132-induced, luminescence 8 h; active compounds read low | activity change, negative = inhibition, % at 7.5 µM (by protocol) | actives 0.77% (n = 300,000);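 active = more than half of replicate wells show activity change below -50%, luminescence cut by over half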;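 also: luciferase reports HSF-1 transcriptional activity via heat shock element; 0% = median of DMSO wells and -100% = zero luminescence signal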
# T cruzi inh: T. cruzi replication inhibition; T. cruzi beta-gal in NIH3T3, luminescence, 90 h; inhibition, % (no concentration beside the values); actives 1.4% (n = 300,000);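 active = mean inhibition across valid replicates above about 55%, limit read from the data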;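 also: signal also drops with host cell toxicity which is not excluded here; 0% = plate median of DMSO wells and 100% = zero luminescence signal; higher percent means less beta-gal luminescence so fewer parasites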
#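 System: NIH/3T3 fibroblasts plus reporter T. cruzi. Medium: DMEM plus 2% FBS. Probe or stimulus: 5000 reporter trypomastigotes per well. Compound: single 50 nL compound addition per well in DMSO. Incubation: co-culture of at least 90 h after 3 h attachment. Detection: GalScreen β-gal luminescence, detergent lysis, 60 min. Evaluation: parasite load inhibition, %.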
# The depositor's hits bear a star; / = not tested or not shown. Many of the other results were omitted from the sample, so hits are more common in it than they were.
SMILES,Hsp70 act,HSF1 activator,L major viab,HSF1 inh,T cruzi inh
Cc1ccccc1Nc1nc(N)nc(COC(=O)c2cccc(S(=O)(=O)NCc3ccccc3)c2)n1,0,5,43,-2,-23
Cc1cccc(-c2nc3ccccc3c3nncn23)c1,0,-4,1,6,2
COc1cccc2[nH]c3c(N4CCCC(C)C4)ncnc3c12 (stereo not given),0,8,99*,6,29
O=C(/C=C/c1ccco1)c1ccc(O)cc1,0,26,1,13,-16
Cc1nc(N)sc1C(=O)N1N=N1,/,2,/,3,0
CC(=O)C(N=Nc1ccccc1)(Sc1nnc(-c2ccccc2)n1-c1ccccc1)C(=O)Nc1ccccc1 (stereo not given),0,2,78*,0,45
Cc1ccccc1Nc1nc(N)nc(CSCC(=O)Nc2cccc(Br)c2)n1,0,20,81*,3,-1
C1=CC(c2cc3ccccc3o2)OC(CCc2ccccc2)C1 (stereo not given),/,13,/,-1,-17
Fc1ccccc1OCCCCCN1CCCC1,0,-1,72*,-6,23
O=C(Cc1cccc2ccccc12)N/N=C1\CCCc2ccccc21,0,13,64*,-4,12
O=C(COc1ccc([N+](=O)[O-])cc1)Nc1ccc(CN2CCOCC2)cc1,0,-2,63*,-5,9
CC(C)(C)NC(=O)c1nn(Cc2ccccc2)c(=O)c2ccccc12,0,6,8,1,-6
O=[N+]([O-])c1cccc(/C=N/n2cnnc2)c1O,0,4,68*,-1,-1
Cc1ccc2[nH]c(=O)c3cc(C(=O)N(C)Cc4ccco4)sc3c2c1,0,7,56*,9,-2
O=C(Nc1cccc(F)c1)c1ccc(Br)o1,0,-38,68*,-20,-21
O=C(Nc1nnc(-c2ccncc2)o1)c1ccccc1,0,-1,3,-15,-19
Cc1ccc(O)c(/C=N/NC(=O)c2[nH]ncc2Br)c1,0,43,98*,20,-13
CC(C)OC(=O)Cn1c(=O)oc2ccccc21,0,-62,-1,-52*,-8
CCOC(=O)c1c(C)n(C)c2ccc(OCC(O)CNCCc3ccccc3)cc12 (stereo not given),/,77*,/,33,55*
COC(=O)C(Cc1ccccc1)NC(=O)C(CC(C)C)NC(=O)OC(C)(C)C (stereo not given),0,-39,6,-21,-4
CCN1CCCc2cc(CN(CCN3CCOCC3)C(=S)Nc3ccc(OC)c(OC)c3)ccc21,1,15,-8,0,45
COc1ccccc1NC(=O)c1ccccc1C(=O)Nc1ccccc1OC,/,-4,/,-2,-1
CCCn1ncc2c(Nc3ccc(C)c(C)c3)ncnc21,/,43,/,17,8
Cn1c(=O)c([N+](=O)[O-])c(NCC(O)c2ccccc2)c2ccccc21 (stereo not given),0,-13,5,5,10
Cc1cccn2c(=O)nc(SCC(=O)Nc3ccc4c(c3)OCCO4)nc12,/,1,/,3,3
SMILES,Hsp70 act,HSF1 activator,L major viab,HSF1 inh,T cruzi inh
O=C(NCCCN1CCOCC1)c1ccc(CS(=O)(=O)Cc2ccc(Cl)cc2)o1,0,-2,3,0,5
CN(C)c1ccc(C(=O)/C=C/c2ccccc2)cc1,0,74*,-2,48,-11
Cc1ccc(C(=O)c2ccccc2C(=O)OCC(=O)NCCc2ccc(Cl)cc2Cl)cc1,0,54*,5,31,-1
CC(C)CN1CCN(Cc2cn(C)c3ccccc23)CC1CCO (stereo not given),/,-6,/,-7,-18
COc1cc(/C=N/Nc2nc(C)cc(C)n2)ccc1OC(=O)c1ccco1,0,26,51*,0,2
COc1cc(/C=C2\C(=O)N(CCC#N)N=C2C)ccc1OCC(=O)Nc1ccccc1,0,48,60*,42,-4
NNC(=O)c1cc2c(s1)-c1cc(Cl)ccc1SC2,/,-8,/,-1,5
CCOc1ccc2ncc(S(=O)(=O)c3ccc(C)cc3)c(N3CCC4(CC3)OCCO4)c2c1,-1,104*,19,41,30
CCCOc1ccc(C(O)(CCN2CCCCC2)c2ccccc2OC)cc1 (stereo not given),/,-5,/,1,6
COC(=O)CS(=O)(=O)c1ccsc1C(=O)Nc1ccc(F)c(F)c1,0,3,-9,0,-5
COc1cccc(C(=O)NCCS(=O)(=O)NCCc2ccccc2)c1,/,59*,/,34,2
CC(C)(C)NC(=O)c1cccc(NC(=O)CSc2ccc(Cl)cc2)c1,0,173*,91*,117,1
COC(=O)c1ccc(Oc2c(C(F)(F)F)oc3c(CN4CCN(C)CC4)c(O)ccc3c2=O)cc1,0,3,100*,6,0
O=C(Oc1ccc(/C=N/Nc2nc(N3CCCCC3)nc(N3CCCCC3)n2)cc1)c1ccco1,0,-7,48,-3,21
COc1ccc(CCN2C(=O)CSC2=S)cc1OC,/,-9,/,-4,52
CCOC(=O)c1c(-c2cccs2)csc1NC(=O)CN1CCOCC1,-1,16,4,-6,33
Cc1nccn1-c1ccc(C=O)cc1,0,0,-2,0,5
COc1cccc(NC(=O)CCNC(=O)c2ccccc2Cl)c1,0,-7,-1,1,-10
CCn1c2c(c(=N)c3c1CCC3)CCC2,0,7,32,-7,-21
COC(=O)c1c(-c2ccccc2)csc1NC(=O)c1ccco1,1,74*,1,35,11
CCOC(=O)c1c(C)n(C)c2ccc(OCC(O)CN3CCN(C)CC3)cc12 (stereo not given),0,1,76*,1,26
COc1ccc(NC(=O)Nc2ccccc2OC)cc1,0,28,2,2,6
CC(C)(C)CC(C)(C)NCC(O)COc1ccc2c(c1)CCC2 (stereo not given),0,17,100*,8,46
CCOc1ccc(N2CC(C(=O)NC3=NCCS3)CC2=O)cc1 (stereo not given),0,1,-8,-10,-6
O=C(Nc1ccc(Cl)c([N+](=O)[O-])c1)C(NCCCO)c1ccccc1 (stereo not given),0,0,-3,2,2
CN1CCN(c2ccc(-c3ccc4ccccc4n3)cc2)CC1,-1,-91,92*,-90*,44
Cc1noc(C)c1COC(=O)c1cnc(Cl)c(Cl)c1,0,4,7,-3,13
CCN(C(=O)CN1C(=O)S/C(=C\C=C\c2ccccc2)C1=O)C1CCS(=O)(=O)C1 (stereo not given),/,86*,/,67,28

# Assay outcomes (PubChem)
